Test results: article PMC8451882 (British Journal of Clinical Pharmacology, 2021)
“And” between values parts separate entries of the source, which are not always exact repeats. Equal values may be shown once.

Legend:
[1] = Safety and tolerability, MAD study; type: in vivo, human; conditions: healthy volunteers, doses up to 200 mg BID for 7 days
Outline: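 Single-centre, randomised, double-blind, placebo-controlled MAD study: 22 healthy men and women dosed with food, single dose on day 1, then BID (50, 100, 200 mg) or OD (100 mg) on days 3–9. Active and placebo assigned 6:3. Safety and tolerability assessed before and after dosing and at various time points.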

[2] = BCS/BDDCS classification and permeability; type: physicochemical
[3] = Solubility; type: physicochemical
[4] = Single ascending dose; type: in vivo, human
Outline: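 SAD study in healthy volunteers: micronised drug in hard-gelatine capsules without excipients, given orally after an overnight fast of at least 8 h (1, 3, 30, 100, 300, 600 mg), or 100 mg after a high-fat high-calorie breakfast. Plasma (K3EDTA) sampled 0.5–48 h after dosing and assayed by LC-MS/MS (1.00–1000 ng/mL). Parameters derived by noncompartmental analysis.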

[5] = system: metabolic enzyme; assay: In vitro enzymology studies, time-dependent metabolic enzyme inhibition; type: in vitro ADME; conditions: RO5459072 and its metabolites; data held on files at Roche
[6] = system: cathepsin‐S; assay: Inhibition of cathepsin-S enzyme activity throughout the dosing interval; type: in vivo, human; conditions: 50 mg dose
[7] = target: human P‐gp (Homo sapiens, UniProt P08183); assay: In vitro P-gp transport studies; type: in vitro ADME; conditions: up to RO5459072 concentrations of 100 μM; data held on files at Roche
Chain of human P‐gp (P08183 whole entry): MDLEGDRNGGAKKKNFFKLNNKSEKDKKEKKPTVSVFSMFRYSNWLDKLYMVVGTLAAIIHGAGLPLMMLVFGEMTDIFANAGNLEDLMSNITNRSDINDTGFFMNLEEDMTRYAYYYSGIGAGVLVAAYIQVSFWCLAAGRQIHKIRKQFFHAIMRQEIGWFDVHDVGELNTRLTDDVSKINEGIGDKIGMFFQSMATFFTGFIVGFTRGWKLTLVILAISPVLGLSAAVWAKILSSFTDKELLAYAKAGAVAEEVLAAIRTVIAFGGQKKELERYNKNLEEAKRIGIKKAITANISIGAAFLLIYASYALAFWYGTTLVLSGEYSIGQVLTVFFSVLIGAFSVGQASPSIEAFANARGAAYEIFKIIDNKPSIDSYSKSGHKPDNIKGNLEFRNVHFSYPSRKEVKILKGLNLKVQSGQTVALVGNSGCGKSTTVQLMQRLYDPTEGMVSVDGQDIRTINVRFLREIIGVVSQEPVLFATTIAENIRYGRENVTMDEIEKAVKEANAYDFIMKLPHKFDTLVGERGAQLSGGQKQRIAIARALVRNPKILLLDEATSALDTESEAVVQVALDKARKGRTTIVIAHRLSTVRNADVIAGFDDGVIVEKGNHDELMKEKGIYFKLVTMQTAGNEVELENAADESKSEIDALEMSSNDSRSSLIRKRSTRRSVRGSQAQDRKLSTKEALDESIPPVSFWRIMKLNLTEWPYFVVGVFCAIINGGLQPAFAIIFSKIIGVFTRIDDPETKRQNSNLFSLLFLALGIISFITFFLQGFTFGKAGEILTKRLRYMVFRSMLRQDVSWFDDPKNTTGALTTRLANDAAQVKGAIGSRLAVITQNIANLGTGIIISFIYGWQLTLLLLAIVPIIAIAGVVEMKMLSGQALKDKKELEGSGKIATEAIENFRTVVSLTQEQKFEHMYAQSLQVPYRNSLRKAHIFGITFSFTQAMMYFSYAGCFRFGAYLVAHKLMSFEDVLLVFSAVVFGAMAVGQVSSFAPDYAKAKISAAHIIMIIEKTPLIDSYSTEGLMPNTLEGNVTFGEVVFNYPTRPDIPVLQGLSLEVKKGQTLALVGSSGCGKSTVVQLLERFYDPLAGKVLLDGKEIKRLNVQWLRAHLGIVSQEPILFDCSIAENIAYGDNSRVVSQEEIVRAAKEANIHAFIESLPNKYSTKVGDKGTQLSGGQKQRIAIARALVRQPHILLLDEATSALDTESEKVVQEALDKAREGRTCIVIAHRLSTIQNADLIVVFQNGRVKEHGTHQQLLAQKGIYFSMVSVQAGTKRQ

[8] = Population compartmental PK model; type: in vivo, human
Outline: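 Pooled first-dose plasma concentrations (816 samples) from 39 healthy volunteers, SAD (fasted 1–600 mg; fed 100 mg) and MAD (fed 50–200 mg). Analysed in NONMEM 7.3 with ADVAN9 and first-order conditional estimation. 1- and 2-compartment models tested, with first-order absorption with or without lag time or transit compartments. IIV log-normal. Visual predictive checks used 500 simulations. Reported as estimate (% RSE).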

[9] = Excretion after intravenous dose in rats; type: in vivo; conditions: data held on files at Roche
[10] = Multiple ascending dose; type: in vivo, human
Outline: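 MAD study in healthy men and women: oral doses of 50, 100 or 200 mg or placebo (6:3), given with food; first dose on day 1. Plasma (K3EDTA) sampled 0.5–48 h after the first dose. Test compound measured by liquid–liquid extraction and LC-MS/MS, calibration range 1.00–1000 ng/mL. Linearity judged from dose-normalised concentration–time profiles.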

[11] = Safety and tolerability, SAD study; type: in vivo, human; conditions: healthy volunteers, single oral dose up to 600 mg
Outline: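 First-in-human, single-centre, randomised, double-blind, placebo-controlled interleaved-cohort study: 17 healthy men and women in 2 cohorts with 4 periods each. Single oral doses from 1 to 600 mg given fasted, at least 14 days apart. Safety and tolerability assessed before and after dosing and at various time points.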

[12] = interindividual variability, CV% (% RSE) [shrinkage]

SMILES: Cn1cc(-c2ccc(S(=O)(=O)[C@@H]3C[C@@H](C(=O)NC4(C#N)CC4)N(C(=O)C4(C(F)(F)F)CC4)C3)c(C(F)(F)F)c2)cn1 [RO5459072]
- tolerability [1]: tolerated similarly to placebo
- Biopharmaceutics Classification System class [2]: 2
- permeability [2]: highly permeable
- solubility [3]: < 0.02 mg/mL
- Tmax ([4]; both, human, plasma, oral, 100 mg, Tmax, fed): 5 h
- half-life ([4]; both, human, plasma, oral, 600 mg, noncompartmental analysis apparent terminal half-life, fasted, highest doses between 100 and 600 mg): 13 to 16 h
- increase in systemic exposure with dose ([4]; fasted, doses <10 mg): more than dose proportional
- increase in systemic exposure with dose ([4]; fasted, doses >30 mg): less than dose proportional
- Tmax delay fed versus fasted ([4]; fed later than fasted): approximately 1 hour
- decrease of estimated average half-life by food (noncompartmental analysis) ([4]; fed versus fasted): approximately 4 hours
- time-dependent metabolic enzyme inhibition [5]: absence
- inhibition of cathepsin-S enzyme activity in average throughout the dosing interval [6]: about 93%
- saturability of human P-gp [7]: not saturable
- CL/F, apparent total clearance ([8]; fasted and fed conditions, estimate (% RSE)): 9.38 (3.65) L h^−1
- kaFaPI, first-order absorption rate constant of the proximal intestine ([8]; fasted, doses > 3 mg (10 to 600 mg), estimate (% RSE)): 2.05 h^−1 and 2.05 (6.29) h^−1
- kaFaDI, first-order absorption rate constant of the distal intestine ([8]; fasted, doses > 3 mg, estimate (% RSE)): 0.065 h^−1 and 0.065 (9.31) h^−1
- apparent fraction of the total dose absorbed from the distal intestine ([8]; fasted, on average for doses between 10 and 600 mg): ~ 16%
- IIV of D50 [8, 12]: 38.5% (27.3) [40.9%] CV%
- IIV of FFaDI [8, 12]: 32.1% (38.9) [41.0%] CV%
- IIV of Vc/F [8, 12]: 24.0% (15.0) [14.6%] CV%
- IIV of kaFaPI for doses > 3 mg [8, 12]: 33.8% (13.8) [2.44%] CV%
- IIV of kaFe [8, 12]: 39.2% (14.8) [4.21%] CV%
- fraction of dose found unchanged in the faeces [9]: 50%
- half-life ([10]; both, human, plasma, oral, average estimated terminal half-lives, fed, 50 mg, 100 mg, 200 mg doses): 8 to 10 h
- PK linearity ([10]; fed condition from 50 to 100 mg): linear
- tolerability [11]: similarly tolerated to placebo
